Measurements as given in ChEMBL document CHEMBL3085705, “Design, chemical synthesis of 3-(9H-fluoren-9-yl)pyrrolidine-2,5-dione derivatives and biological activity against enoyl-ACP reductase (InhA) and Mycobacterium tuberculosis” (2013).

Columns and labels:
Format in all cases: functional
[1] = system: Mycobacterium tuberculosis; experiment: Antimicrobial activity against streptomycin, isoniazid, rifampicin, ethambutol, pyrazinamide and ethionammide-resistant Mycobacterium tuberculosis clinical isolate by two-fold serial dilution method
Summary of the method: (§1)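 Compounds dissolved in DMSO. Single colony grown in Middlebrook 7H9 with 0.05% Tween 80 and 10% OADC at 37 °C, no shaking, to ~10^8 CFU/mL (OD600 0.8–1.0). Diluted to ~10^7 CFU/mL; 1 μL streaked onto 7H11 agar (0.5% glycerol, 10% OADC) with two-fold serial compound dilutions. MIC is the lowest concentration inhibiting growth. Repeated three times.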

[2] = system: Mycobacterium tuberculosis; experiment: Antimicrobial activity against streptomycin, isoniazid, rifampicin, ethambutol, pyrazinamide, ethionammide and capreomicinl-resistant Mycobacterium tuberculosis clinical isolate by two-fold serial dilution method; summary of the method: as §1
[3] = system: Mycobacterium tuberculosis; experiment: Antimicrobial activity against streptomycin, isoniazid, rifampicin and ethambutol-resistant Mycobacterium tuberculosis clinical isolate by two-fold serial dilution method; summary of the method: as §1

Measured: MIC

O=C(CC(C(=O)O)C1c2ccccc2-c2ccccc21)Nc1cc(Cl)cc(Cl)c1 (stereo not drawn)
4.7 µM: all assays above
